# From ChEMBL document CHEMBL3120102, “Structure-based design, synthesis and biological evaluation of novel anthra[1,2-d]imidazole-6,11-dione homologues as potential antitumor agents” (2013)
# Tests used:
# Assay type in all cases: functional
# HCT-15 = experiment: Cytotoxicity against human HCT15 cells assessed as growth inhibition after 48 hrs by SRB assay
# How it was run: (§1)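 NCI 60-cell-line five-dose screen at […]. Drug exposure was 48 h, followed by sulforhodamine B protein staining. GI50, TGI and LC50 were calculated against a time-zero control and untreated plates, with dose–response curves plotted from log10 concentration.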
# RPMI-8226 = experiment: Cytotoxicity against human RPMI8226 cells assessed as growth inhibition after 48 hrs by SRB assay
# How it was run: (§2)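 NCI 60-cell-line screen, five-dose stage: each cell line exposed for 48 h to five concentrations spanning five log steps; cellular protein measured by sulforhodamine B colorimetry. A time-zero cell control and plates without drug are used to derive GI50, TGI and LC50 from log-concentration dose-response curves.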
# OVCAR-3 = experiment: Cytotoxicity against human OVCAR3 cells assessed as growth inhibition after 48 hrs by SRB assay; how it was run: as §2
# SN12C = experiment: Cytotoxicity against human SN12C cells assessed as growth inhibition after 48 hrs by SRB assay
# How it was run: (§3)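 NCI 60-cell-line screen, two stages. Five-dose testing at […]. Cellular protein measured by sulforhodamine B colorimetry after 48 h drug exposure. A time-zero control and drug-free plates are used to derive GI50, TGI and LC50 from dose-response curves plotted as log10 concentration per cell line.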
# SF-295 = experiment: Cytotoxicity against human SF295 cells assessed as growth inhibition after 48 hrs by SRB assay; how it was run: as §2
# OVCAR-4 = experiment: (§4) Cytotoxicity against human OVCAR4 cells assessed as growth inhibition after 48 hrs by SRB assay; how it was run: as §2
# [1] = as §4; settings: OVCAR-4, 48 h; how it was run: as §2
# RXF 393 = experiment: Cytotoxicity against human RXF393 cells assessed as growth inhibition after 48 hrs by SRB assay; how it was run: as §2
# NCI/ADR-RES = experiment: (§5) Cytotoxicity against human NCI-ADR-RES cells assessed as growth inhibition after 48 hrs by SRB assay; how it was run: as §2
# [2] = as §5; how it was run: as §2
# UACC-62 = experiment: Cytotoxicity against human UACC62 cells assessed as growth inhibition after 48 hrs by SRB assay; how it was run: as §3
# 786-0 = experiment: Cytotoxicity against human 786-0 cells assessed as growth inhibition after 48 hrs by SRB assay; how it was run: as §1
# SF-268 = experiment: Cytotoxicity against human SF268 cells assessed as growth inhibition after 48 hrs by SRB assay; how it was run: as §2
# A498 = experiment: Cytotoxicity against human A498 cells assessed as growth inhibition after 48 hrs by SRB assay; how it was run: as §1
# DU-145 = experiment: Cytotoxicity against human DU145 cells assessed as growth inhibition after 48 hrs by SRB assay; how it was run: as §1
# NCI-H23 = experiment: Cytotoxicity against human NCI-H23 cells assessed as growth inhibition after 48 hrs by SRB assay; how it was run: as §2
# NCI-H322M = experiment: Cytotoxicity against human NCI-H322M cells assessed as growth inhibition after 48 hrs by SRB assay; how it was run: as §2
# M14 = experiment: Cytotoxicity against human M14 cells assessed as growth inhibition after 48 hrs by SRB assay; how it was run: as §1
# CCRF-CEM = experiment: Cytotoxicity against human CCRF-CEM cells assessed as growth inhibition after 48 hrs by SRB assay; how it was run: as §1
# UO-31 = experiment: (§6) Cytotoxicity against human UO31 cells assessed as growth inhibition after 48 hrs by SRB assay; how it was run: as §3
# [3] = as §6; settings: UO-31, 48 h; how it was run: as §3
# MDA-MB-468 = experiment: Cytotoxicity against human MDA-MB-468 cells assessed as cell growth at 10 uM after 48 hrs by SRB assay; settings: MDA-MB-468, 48 h, read-out: Activity
# How it was run: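 First stage of the NCI 60 human tumour cell line screen: a single dose is tested against every line. Cell growth is read as cellular protein by sulforhodamine B colorimetry after 48 h of drug exposure, with reference to a time-zero control and to untreated plates.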
# HCC 2998 = experiment: Cytotoxicity against human HCC2998 cells assessed as growth inhibition after 48 hrs by SRB assay; how it was run: as §1
# OVCAR-5 = experiment: (§7) Cytotoxicity against human OVCAR5 cells assessed as growth inhibition after 48 hrs by SRB assay; how it was run: as §2
# [4] = as §7; settings: OVCAR-5, 48 h; how it was run: as §2
# SF-539 = experiment: Cytotoxicity against human SF539 cells assessed as growth inhibition after 48 hrs by SRB assay; how it was run: as §2
# BT-549 = experiment: Cytotoxicity against human BT549 cells assessed as growth inhibition after 48 hrs by SRB assay; how it was run: as §1
# NCI-H460 = experiment: Cytotoxicity against human NCI-H460 cells assessed as growth inhibition after 48 hrs by SRB assay; how it was run: as §2
smiles,measurement,setting,value
O=C1c2ccccc2C(=O)c2c1ccc1nc(SCCN3CCCC3)[nH]c21,growth inhibition (GI),HCT-15,Dose-dependent effect
same,GI50,"HCT-15; HCT-15, 48 h",1.62 µM
same,LC50 (concentration killing 50% of cells),"HCT-15; HCT-15, 48 h",34.7 µM
same,TGI,"HCT-15; HCT-15, 48 h",10.3 µM
same,growth inhibition (GI),RPMI-8226,Dose-dependent effect
same,GI50,"RPMI-8226; RPMI-8226, 48 h",1.79 µM
same,LC50 (concentration causing 50% net cell kill),"RPMI-8226; RPMI-8226, 48 h",15.4 µM
same,TGI,"RPMI-8226; RPMI-8226, 48 h",4.31 µM
same,growth inhibition (GI),OVCAR-3,Dose-dependent effect
same,GI50,"OVCAR-3; OVCAR-3, 48 h",2.76 µM
same,LC50 (50% lethal concentration),"OVCAR-3; OVCAR-3, 48 h",35.6 µM
same,TGI,"OVCAR-3; OVCAR-3, 48 h",11.1 µM
same,GI50,SN12C,5.96 µM
same,TGI,SN12C,19.6 µM
same,growth inhibition (GI),SN12C,Dose-dependent effect
same,CC50,SN12C; read-out: LC50 (the source's name),46.1 µM
same,growth inhibition (GI),SF-295,Dose-dependent effect
same,GI50,"SF-295; SF-295, 48 h",14.2 µM
same,LC50,"SF-295; SF-295, 48 h",60.9 µM
same,TGI,"SF-295; SF-295, 48 h",29.4 µM
same,growth inhibition (GI),OVCAR-4,Dose-dependent effect
same,GI50,[1],1.89 µM
same,LC50 (concentration killing 50% of cells),[1],38.9 µM
same,TGI,[1],7.34 µM
same,growth inhibition (GI),RXF 393,Dose-dependent effect
same,GI50,"RXF 393; RXF 393, 48 h",3.08 µM
same,TGI,"RXF 393; RXF 393, 48 h",16.3 µM
same,CC50,"RXF 393; RXF 393, 48 h, read-out: LC50 (the source's name)",48.5 µM
same,growth inhibition (GI),NCI/ADR-RES,Dose-dependent effect
same,GI50,[2],6.98 µM
same,LC50 (concentration causing 50% net cell kill),[2],> 100 µM
same,TGI,[2],33.7 µM
same,growth inhibition (GI),UACC-62,Dose-dependent effect
same,GI50,"UACC-62; UACC-62, 48 h",15.8 µM
same,LC50,"UACC-62; UACC-62, 48 h",57.4 µM
same,TGI,"UACC-62; UACC-62, 48 h",30.1 µM
same,growth inhibition (GI),786-0,Dose-dependent effect
same,GI50,"786-0; 786-0, 48 h",11.7 µM
same,LC50 (concentration causing 50% net cell kill),"786-0; 786-0, 48 h",54.7 µM
same,TGI,"786-0; 786-0, 48 h",25.3 µM
same,growth inhibition (GI),SF-268,Dose-dependent effect
same,GI50,"SF-268; SF-268, 48 h",9.54 µM
same,LC50 (concentration killing 50% of cells relative to time zero),"SF-268; SF-268, 48 h",52.9 µM
same,TGI,"SF-268; SF-268, 48 h",22.8 µM
same,growth inhibition (GI),A498,Dose-dependent effect
same,GI50,"A498; A498, 48 h",5.82 µM
same,TGI,"A498; A498, 48 h",21.3 µM
same,CC50,"A498; A498, 48 h, read-out: LC50 (the source's name)",49.4 µM
same,growth inhibition (GI),DU-145,Dose-dependent effect
same,GI50,"DU-145; DU-145, 48 h",3.42 µM
same,TGI,"DU-145; DU-145, 48 h",14.9 µM
same,CC50,"DU-145; DU-145, 48 h, read-out: LC50 (the source's name)",39.6 µM
same,growth inhibition (GI),NCI-H23,Dose-dependent effect
same,TGI,"NCI-H23; NCI-H23, 48 h",25.7 µM
same,TGI,NCI-H322M,21.4 µM
same,growth inhibition (GI),NCI-H322M,Dose-dependent effect
same,growth inhibition (GI),M14,Dose-dependent effect
same,GI50,"M14; M14, 48 h",8.24 µM
same,LC50,"M14; M14, 48 h",47.9 µM
same,TGI,"M14; M14, 48 h",21.2 µM
same,GI50,CCRF-CEM,3.34 µM
same,LC50,CCRF-CEM,62.8 µM
same,TGI,CCRF-CEM,15.6 µM
same,growth inhibition (GI),CCRF-CEM,Dose-dependent effect
same,growth inhibition (GI),UO-31,Dose-dependent effect
same,GI50,[3],2.08 µM
same,LC50,[3],44.9 µM
same,TGI,[3],15.8 µM
same,growth at 10 µM,MDA-MB-468,67.9%
same,growth inhibition (GI),HCC 2998,Dose-dependent effect
same,GI50,"HCC 2998; HCC 2998, 48 h",4.91 µM
same,TGI,"HCC 2998; HCC 2998, 48 h",18.5 µM
same,CC50,"HCC 2998; HCC 2998, 48 h, read-out: LC50 (the source's name)",46 µM
same,growth inhibition (GI),OVCAR-5,Dose-dependent effect
same,GI50,[4],15.5 µM
same,LC50,[4],55.8 µM
same,TGI,[4],29.4 µM
same,growth inhibition (GI),SF-539,Dose-dependent effect
same,GI50,"SF-539; SF-539, 48 h",6.79 µM
same,TGI,"SF-539; SF-539, 48 h",20.2 µM
same,CC50,"SF-539; SF-539, 48 h, read-out: LC50 (the source's name)",47.4 µM
same,growth inhibition (GI),BT-549,Dose-dependent effect
same,GI50,"BT-549; BT-549, 48 h",12.5 µM
same,LC50 (concentration killing 50% of cells),"BT-549; BT-549, 48 h",55.8 µM
same,TGI,"BT-549; BT-549, 48 h",26.4 µM
same,growth inhibition (GI),NCI-H460,Dose-dependent effect
same,TGI,"NCI-H460; NCI-H460, 48 h",4.77 µM
O=C1c2ccccc2C(=O)c2c1ccc1nc3n(c21)CCS3,growth at 10 µM,MDA-MB-468,69.7%
